Assay results: PMC4486254 (Bioorganic & medicinal chemistry, 2010)

System: HIV-1HXB2
Experiment: Replication assay
Type: cell-based
Conditions: at concentrations below 10 µM; MT-4 Luc system
How it was run: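 MT-4 cells stably transduced with a firefly luciferase cassette by a murine leukemia viral vector, constitutively expressing luciferase. 1 × 10^3 cells per well infected with HIV-1 HXB2 alongside various peptide concentrations. Cells lysed at 6–7 days post-infection; luciferase activity measured as chemiluminescence, in relative luciferase units. A retained signal indicates protection from virus-induced death; a drop indicates cytotoxicity.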

Ac-QIFEHLAGIIQILRFLRI-R8-NH2 [control peptide isomer of 5]
anti-HIV activity (in words): did not show anti-HIV activity
